The values that follow come from PubChem BioAssay.

Active and inactive are the calls of the source.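 The calls were made as follows, unless noted: active = inhibition of the reporter signal at or above 50%; inactive = inhibition below 50%.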

The nature of experiment [1]: inhibitors of TNFa-induced NFkB p65 translocation, primary screen, imaging, HUVEC, MLSMR starter and 10KST1 sets (AID 438;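 active = inhibition above 20% together with a positive visual image hit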;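 also: compound added about 3h40 before a 20 min TNFalpha stimulation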;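 as to inhibition: signal is the nuclear over cytoplasmic p65 intensity ratio per well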). As to conditions: HUVEC TNFa-induced p65 nuclear translocation; cell count: measured here: nuclei count (cytotoxicity indicator), at 2.08 µM; inhibition: at 2 µM, stronger effect = higher value, 0% TNFa-plus-vehicle, 100% no-TNFa wells.
Experiment [2] in a line: reduction of polyQ htt aggregates in cells – imaging, exon1htt(103Q)mCFP cells, high-content imaging, primary screen (AID 483;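 active = visual image review flags a hit and inhibition of aggregation exceeds 20%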;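 also: compound exposure lasted 3 days before fixation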;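 as to nuclei count: percent of the per-plate median nuclei count of sample wells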). As to conditions: exon1htt(103Q)mCFP cell line, aggregate imaging, at 2 µM; inhibition of aggregation: stronger effect = higher value; nuclei count: measured here: cell count, toxicity.
The nature of experiment [3]: endothelial E-selectin expression blockers – imaging, HUVEC, immunofluorescence, MLSMR starter and 10KST1 sets, primary screen (AID 487;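 active = visually confirmed hit in the image check and inhibition above 20%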;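 as to inhibition: signal is fraction of cell area covered by stained E-selectin grains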;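 as to nuclei count: 100% = median nuclei count of all wells on the same plate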). As to conditions: HUVEC TNFalpha-induced E-selectin immunofluorescence imaging, at 2 µM; inhibition: stronger effect = higher value; nuclei count: measured here: cell number, toxicity.
Experiment [4] concerns the target Voltage-gated potassium channel subunit beta-2 (Rattus norvegicus) (UniProt P62483). The experiment can be described thus: inhibitors of rat Kvbeta2 reductase activity – biochemical, NADPH fluorescence, primary screen (AID 622;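 active = fluorescence slope higher than the sample average by over 3 SD, cut at about -0.22 in these data, passing the limit was not always enough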;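 also: slope of raw intensity against log time taken from 70 to 1610 s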). As to conditions: recombinant KvBeta, 4-cyanobenzaldehyde reduction, at 10 µM, stronger effect = higher value.
The target is the same in experiment [5]. Nature of the experiment: enhancers of rat Kvbeta2 NADPH turnover – biochemical, NADPH fluorescence, primary screen (AID 623;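 active = NADPH fluorescence slope more negative than the mean of all samples by about 3 SD, 99.7% confidence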;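 also: fluorescence intensity change per second fitted from 20 to 320 s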). As to conditions: Recombinant KvBeta, NADPH fluorescence decrease slope, 10 min; at 10 µM; stronger effect = lower value.
Experiment [6] concerns the target Muscarinic acetylcholine receptor M4 (Homo sapiens) (UniProt P08173). Nature of the experiment: M4-linked GIRK flux change, two-sided – cell-based, HEK293 M4/GIRK, thallium flux, BTC-AM, M4 allosteric agonist project, primary screen (AID 625;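 active = fluorescence slope after compound addition differing from the mean of all tested samples at 99.7% confidence, mostly higher but some lower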;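 also: thallium influx through GIRK channels coupled to M4 in HEK293 cells with BTC-AM dye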). As to conditions: at 10 µM, actives lie on both sides. Put shortly:
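Material – HEK293 cells with M4 receptor and GIRK channels · Buffer or medium – pH 7.3 thallium assay buffer · Doses – one dose, 10 µM final · Timing – cells overnight at 37 °C, BTC-AM loading 1 h, reads 2 min total · Measured by – kinetic fluorescence with BTC-AM dye · Controls – carbachol and DMSO controls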

Experiment [7] is described as follows: blockers of RIG-like receptor reporter activation – cell-based, Sendai virus stimulus, luciferase, 10K MLSCN set, TLR/RLR signaling modifier project, primary screen (AID 602276;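 active = inhibition at or above 50% at 10 µM; inactive = inhibition below 50%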;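 also: firefly luciferase from ISG56 promoter only with Renilla not read in this screen; 0% = Sendai virus plus DMSO and 100% = medium plus DMSO without virus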). As to conditions: HEK293 RL24 IRF3 luciferase reporter, at 10 µM, stronger effect = higher value. On the technique in general: In a reporter assay the amount or activity of a reporter protein is the signal.

Experiment [8] can be described thus: TLR3 IRF3 reporter activation blockers – cell-based, poly I:C stimulus, luciferase, 10K MLSCN set, primary screen (AID 602277). As to conditions: HEK293-TLR3 RL24 IRF3 luciferase reporter, at 10 µM, stronger effect = higher value.

Sequence of Muscarinic acetylcholine receptor M4 (Homo sapiens) (P08173 whole entry, looked up): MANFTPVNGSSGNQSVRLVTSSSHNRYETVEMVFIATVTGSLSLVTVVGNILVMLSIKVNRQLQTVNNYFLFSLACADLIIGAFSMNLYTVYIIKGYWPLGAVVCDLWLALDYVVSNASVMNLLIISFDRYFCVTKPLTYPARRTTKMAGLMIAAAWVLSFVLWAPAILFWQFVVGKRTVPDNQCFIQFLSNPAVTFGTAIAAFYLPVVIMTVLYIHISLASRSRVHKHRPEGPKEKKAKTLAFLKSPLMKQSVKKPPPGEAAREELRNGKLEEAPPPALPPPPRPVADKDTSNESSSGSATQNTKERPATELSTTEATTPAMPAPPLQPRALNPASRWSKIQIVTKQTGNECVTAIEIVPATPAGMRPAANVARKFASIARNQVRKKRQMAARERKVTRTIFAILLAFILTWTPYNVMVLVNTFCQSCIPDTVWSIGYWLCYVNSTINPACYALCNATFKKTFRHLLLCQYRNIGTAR
Sequence of Voltage-gated potassium channel subunit beta-2 (Rattus norvegicus) (P62483 whole entry, looked up): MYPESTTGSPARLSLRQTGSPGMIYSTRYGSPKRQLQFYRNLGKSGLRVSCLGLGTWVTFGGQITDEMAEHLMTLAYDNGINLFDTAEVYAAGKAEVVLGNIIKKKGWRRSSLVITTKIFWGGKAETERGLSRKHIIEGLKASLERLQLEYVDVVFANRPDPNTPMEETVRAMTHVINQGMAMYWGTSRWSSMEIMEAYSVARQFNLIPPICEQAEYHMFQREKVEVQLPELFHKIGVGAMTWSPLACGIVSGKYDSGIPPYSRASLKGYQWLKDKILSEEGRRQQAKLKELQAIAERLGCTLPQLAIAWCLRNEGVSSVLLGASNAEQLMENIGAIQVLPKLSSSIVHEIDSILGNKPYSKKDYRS

Usually inhibition stands for the change of the read-out against control, counted positive when it falls. As for `Cn1c(=O)oc2cc(S(=O)(=O)N3CCC(C(=O)Nc4ccc(OC(F)(F)F)cc4)CC3)ccc21`, the cell count in experiment [1] was 261. Further, the inhibition in experiment [1] was 6.9% (inactive); in experiment [3] it was -19.6% (inactive); in experiment [7] it was 12.1% (inactive); in experiment [8] it was 17% (inactive). Also, in experiment [2], the inhibition of aggregation was 19.4% (inactive). In addition, the nuclei count in experiment [2] turned out to be 103%; in experiment [3], 75.1%. Besides, the fluorescence slope was -0.572 (inactive) in experiment [4] and 0.00653 (inactive) in experiment [6]. Further, the NADPH fluorescence slope in experiment [5] is -1.9e-05 (inactive).

Consider `Cc1cccc(N2CCN(C(=O)c3ccc(NS(=O)(=O)c4c(C)noc4C)cc3)CC2)c1C`, for which the cell count in experiment [1] worked out at 334. For the same compound, the inhibition in experiment [1] is 5.4% (inactive); in experiment [3], -283% (inactive); in experiment [7], -6.14% (inactive); in experiment [8] it was -0.151% (inactive). Besides, in experiment [2], the inhibition of aggregation is -23.1% (inactive). Besides, the nuclei count is 97.7% in experiment [2] and 84.9% in experiment [3]. The fluorescence slope is -0.545 (inactive) in experiment [4] and 0.00603 (inactive) in experiment [6]. In addition, the NADPH fluorescence slope in experiment [5] was -7.3e-05 (inactive).

For `Cc1ccc(-c2c3c(=O)n(C)c(=O)n(C)c3cn2CCCN2CCOCC2)cc1`, the cell count in experiment [1] came out at 761. Further, the inhibition was 4.5% (inactive) in experiment [1], -32% (inactive) in experiment [3], 10.9% (inactive) in experiment [7] and 18.9% (inactive) in experiment [8]. In addition, the inhibition of aggregation in experiment [2] is 1.2% (inactive). Also, the figures for the nuclei count in experiment [2] and in experiment [3] were 92.9% and 116%, respectively. Further, the fluorescence slope in experiment [4] is -0.414 (inactive); in experiment [6], 0.00744 (inactive). In addition, the NADPH fluorescence slope in experiment [5] is 2.2e-05 (inactive).

For `O=C(NCc1ccco1)c1cc2n(n1)C(C(F)(F)F)CC(c1ccc(F)cc1)N2` (centres undefined), the cell count in experiment [1] is 405. Besides, the inhibition in experiment [1] is 6.5% (inactive); in experiment [3] it was 8.6% (inactive); in experiment [7], 3.11% (inactive); in experiment [8] it was 12.1% (inactive). Also, in experiment [2], the inhibition of aggregation is -12.7% (inactive). For the same compound, the nuclei count in experiment [2] was 109%; in experiment [3] it was 103%. Further, the fluorescence slope in experiment [4] is -0.557 (inactive); in experiment [6], 0.00537 (inactive). Moreover, in experiment [5], the NADPH fluorescence slope is -7.3e-06 (inactive).

As for `CCn1c(CNc2ccc(C)cc2)nnc1SCC(=O)NCc1ccccc1`, the cell count in experiment [1] was found to be 648. Moreover, the inhibition in experiment [1] was 13.4% (inactive); in experiment [3], -45% (inactive); in experiment [7], -9.51% (inactive); in experiment [8], -4.1% (inactive). Also, in experiment [2], the inhibition of aggregation is 5.4% (inactive). Further, the nuclei count in experiment [2] was found to be 81.4%; in experiment [3], 115%. In addition, the fluorescence slope is -0.486 (inactive) in experiment [4] and 0.00606 (inactive) in experiment [6]. Also, in experiment [5], the NADPH fluorescence slope was 0.000173 (inactive).

For the compound `CCCCC(c1nnnn1C1CCCC1)N1CCN(C2CCCCC2)CC1` (centres undefined), the cell count in experiment [1] amounted to 625. Besides, the inhibition in experiment [1] was -40.8% (inactive); in experiment [3], -57.4% (inactive); in experiment [7] it was 10% (inactive); in experiment [8], 39.4% (inactive). Besides, the inhibition of aggregation in experiment [2] is -12% (inactive). Moreover, the nuclei count amounted to 100% in experiment [2] and 111% in experiment [3]. Further, the figures for the fluorescence slope in experiment [4] and in experiment [6] were -0.314 (inactive) and 0.00481 (inactive), respectively. In experiment [5], the NADPH fluorescence slope is -3.5e-05 (inactive).

As for `CCN1CCN(c2c(Cl)cccc2NC(=O)c2ccc3c(c2)OCCO3)CC1`, in experiment [1], the cell count was 505. The inhibition in experiment [1] is 2.1% (inactive); in experiment [3] it was -82.8% (inactive); in experiment [7], 10.2% (inactive); in experiment [8], 18.4% (inactive). Also, in experiment [2], the inhibition of aggregation was -4.5% (inactive). Also, the nuclei count in experiment [2] turned out to be 111%; in experiment [3], 216%. Also, the fluorescence slope was -0.264 (inactive) in experiment [4] and 0.0079 (inactive) in experiment [6]. In addition, the NADPH fluorescence slope in experiment [5] is -8.8e-06 (inactive).

On to `CCc1cccc(NS(=O)(=O)c2c(C)n[nH]c2C)c1`, for which the cell count in experiment [1] amounted to 679. Further, the inhibition in experiment [1] was -8.8% (inactive); in experiment [3] it was -135% (inactive); in experiment [7], 4.66% (inactive); in experiment [8], 19.7% (inactive). Besides, the inhibition of aggregation in experiment [2] is -12.8% (inactive). The nuclei count in experiment [2] was found to be 124%; in experiment [3], 111%. The fluorescence slope in experiment [4] was -0.465 (inactive); in experiment [6], 0.00614 (inactive). The NADPH fluorescence slope in experiment [5] was -1.4e-05 (inactive).

On to `CS(=O)(=O)N1CCN(CC2CC3C=CC2C3)CC1` (centres undefined), for which, in experiment [1], the cell count amounted to 367. Further, the inhibition in experiment [1] is -3% (inactive); in experiment [3] it was -18.9% (inactive); in experiment [7], 14.1% (inactive); in experiment [8] it was 25.1% (inactive). Also, in experiment [2], the inhibition of aggregation is -5.6% (inactive). For the same compound, the nuclei count worked out at 94.8% in experiment [2] and 123% in experiment [3]. For the same compound, the fluorescence slope in experiment [4] was -0.199 (inactive); in experiment [6], 0.00684 (inactive). The NADPH fluorescence slope in experiment [5] is -2e-05 (inactive).

Turning to `COC(=O)CN(c1ccc2c(c1)OCO2)S(C)(=O)=O`, in experiment [1], the cell count was determined as 356. The inhibition in experiment [1] is -0.3% (inactive); in experiment [3] it was 62.9% (inactive); in experiment [7], 8.14% (inactive); in experiment [8], 8.67% (inactive). Moreover, the inhibition of aggregation in experiment [2] is 17.1% (inactive). The nuclei count was found to be 81.1% in experiment [2] and 49.1% in experiment [3]. Besides, the fluorescence slope in experiment [4] was -0.482 (inactive); in experiment [6], 0.00639 (inactive). Moreover, in experiment [5], the NADPH fluorescence slope is -2.7e-06 (inactive).

On to `COc1cc(NC(=O)Cc2cccs2)ccc1-n1cnnn1`, for which the cell count in experiment [1] amounted to 299. Further, the inhibition is 0% (inactive) in experiment [1], -50.9% (inactive) in experiment [3], 18.4% (inactive) in experiment [7] and 21.1% (inactive) in experiment [8]. Besides, the inhibition of aggregation in experiment [2] was -26.9% (inactive). Moreover, the nuclei count worked out at 100% in experiment [2] and 112% in experiment [3]. The fluorescence slope in experiment [4] is -0.543 (inactive); in experiment [6] it was 0.00442 (inactive). In addition, in experiment [5], the NADPH fluorescence slope is -3.6e-05 (inactive).

Take `NC(=O)c1oc2ccc(Cl)cc2c1NC(=O)CN1CCOCC1`: the cell count in experiment [1] was 436. In addition, the inhibition in experiment [1] was 2.7% (inactive); in experiment [3], -114% (inactive); in experiment [7], 4.86% (inactive); in experiment [8], 1.98% (inactive). The inhibition of aggregation in experiment [2] is 3.6% (inactive). For the same compound, the nuclei count was found to be 112% in experiment [2] and 123% in experiment [3]. For the same compound, the fluorescence slope is -0.53 (inactive) in experiment [4] and 0.00578 (inactive) in experiment [6]. Also, in experiment [5], the NADPH fluorescence slope is -5.2e-05 (inactive).

Consider `Cc1nc2sc(C(c3cccc(F)c3)N3CCN(C(=O)c4ccco4)CC3)c(O)n2n1` (centres undefined), for which the cell count in experiment [1] amounted to 228. In addition, the inhibition in experiment [1] is -2.8% (inactive); in experiment [3] it was -7% (inactive); in experiment [7], -14.2% (inactive); in experiment [8] it was -22.6% (inactive). Further, in experiment [2], the inhibition of aggregation is -3.1% (inactive). The nuclei count in experiment [2] is 106%; in experiment [3], 112%. Also, the fluorescence slope in experiment [4] is -0.306 (inactive); in experiment [6], 0.00489 (inactive). In addition, the NADPH fluorescence slope in experiment [5] was -1.4e-05 (inactive).

Take `Cc1cnc(C(=O)Nc2ccc(-n3cnnn3)cc2)cn1`: the cell count in experiment [1] is 508. Further, the inhibition in experiment [1] was -16.7% (inactive); in experiment [3], 15.8% (inactive); in experiment [7] it was 10.3% (inactive); in experiment [8], -4.35% (inactive). Moreover, the inhibition of aggregation in experiment [2] is -8.7% (inactive). The nuclei count turned out to be 95.2% in experiment [2] and 95.7% in experiment [3]. The fluorescence slope is -0.513 (inactive) in experiment [4] and 0.00454 (inactive) in experiment [6]. Further, in experiment [5], the NADPH fluorescence slope was -5.9e-05 (inactive).
